Activity data for two compounds are collected here from ChEMBL document CHEMBL4118021, “Studies of TAK1-centered polypharmacology with novel covalent TAK1 inhibitors” (Bioorg Med Chem, 2017).

Each structure is given as a SMILES string. The source made the active and inactive calls. The calls are words filed in the database; no cut-off is given here.

The target in test [1] is Activin receptor type-1 (Homo sapiens) (UniProt Q04771). As to the kind of experiment: Inhibition of human ACVR1 (188 to 509 residues) expressed in bacterial expression system assessed as enzyme activity at 10 uM by KINOMEScan assay relative to control. Further details: scale not given: the % may be the effect or the level left. The method, boiled down:
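In vitro ATP-site competition binding assay (KinomeScan) across a panel of 456 kinases. Compound was tested at 1 and 10 μM. The read-out is the binding inhibition score relative to control.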

The target of test [2] is Vascular endothelial growth factor receptor 1 (Homo sapiens) (UniProt P17948). As to the kind of experiment: Inhibition of human FLT1 (781 to 1239 residues) expressed in bacterial expression system assessed as enzyme activity at 10 uM by KINOMEScan assay relative to control. Also on record: scale not given: the % may be the effect or the level left. The method, boiled down: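 In vitro ATP-site competition binding assay across a panel of 456 kinases, with compound tested at 1 and 10 μM.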

Test [3] concerns the target DnaJ homolog subfamily B member 6 (Homo sapiens) (UniProt O75190). As to the kind of experiment: Binding affinity to DNAJB6 in human NCI-H358 cells at 1 uM by mass spectrometry based pull down assay. Format: cell-based.
The target of test [4] is Aminoacyl tRNA synthase complex-interacting multifunctional protein 1 (Homo sapiens) (UniProt Q12904). As to the kind of experiment: Binding affinity to AIMP1 in human NCI-H358 cells at 1 uM by mass spectrometry based pull down assay. Format: cell-based. The method, boiled down:
(§1)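 NCI-H23 or NCI-H358 cells were grown and lysed. Lysates were incubated overnight at 4 °C with 1 μM biotinylated covalent probe or DMSO, then pulled down on streptavidin beads. Proteins were run on polyacrylamide gels and stained with Coomassie. Bands were excised, digested and identified by mass spectrometry.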

For test [5], the target named is Acylamino-acid-releasing enzyme (Homo sapiens) (UniProt P13798). As to the kind of experiment: Binding affinity to APEH in human NCI-H358 cells at 1 uM by mass spectrometry based pull down assay. Format: cell-based.
Test [6] has as its target TGF-beta-activated kinase 1 and MAP3K7-binding protein 3 (Homo sapiens) (UniProt Q8N5C8). As to the kind of experiment: Binding affinity to TAB3 in human NCI-H23 cells at 1 uM by mass spectrometry based pull down assay. Format: cell-based.
Test [7] has as its target Signal recognition particle subunit SRP54 (Homo sapiens) (UniProt P61011). As to the kind of experiment: Binding affinity to SRP54 in human NCI-H358 cells at 1 uM by mass spectrometry based pull down assay. Format: cell-based.
For test [8], the target named is T1, Dual specificity mitogen-activated protein kinase kinase 5 (Homo sapiens) (UniProt Q13163).
T1 sequence (whole entry): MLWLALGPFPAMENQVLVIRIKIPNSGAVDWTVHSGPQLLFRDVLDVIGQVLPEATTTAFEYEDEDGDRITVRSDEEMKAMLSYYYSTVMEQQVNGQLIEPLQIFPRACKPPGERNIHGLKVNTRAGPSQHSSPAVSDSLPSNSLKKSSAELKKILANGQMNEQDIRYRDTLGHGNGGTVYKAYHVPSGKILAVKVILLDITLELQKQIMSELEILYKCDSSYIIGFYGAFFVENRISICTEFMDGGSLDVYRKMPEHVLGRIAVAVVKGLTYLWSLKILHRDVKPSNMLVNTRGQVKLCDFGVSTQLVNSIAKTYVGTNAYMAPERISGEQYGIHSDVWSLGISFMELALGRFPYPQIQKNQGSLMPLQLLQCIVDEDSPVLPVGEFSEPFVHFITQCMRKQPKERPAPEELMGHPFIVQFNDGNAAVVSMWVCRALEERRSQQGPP
As to the kind of experiment: Binding affinity to MAP2K5 in human NCI-H23 cells at 1 uM by mass spectrometry based pull down assay. Format: cell-based.

Test [9] concerns the target Thioredoxin-like protein 1 (Homo sapiens) (UniProt O43396). As to the kind of experiment: Binding affinity to TXNL1 in human NCI-H23 cells at 1 uM by mass spectrometry based pull down assay. Format: cell-based.
Test [10] concerns the target T2, 80S Ribosome (Homo sapiens) (UniProt P08865+P42677+P62753+P15880+P23396+P61247+P62701+P22090+P46782+P62081+P62241+P46781+P46783+P62280+P25398+P62277+P62263+P62841+P62244+P62249+P08708+P62269+P39019+P60866+P63220+P62266+P62847+P62851+P62854+P62979+P62857+P62273+P62861+P39023+P36578+P46777+Q02878+P18124+P62424+P62917+P32969+P27635+P62906+P62913+P30050+P26373+P40429+P50914+P61313+P18621+Q07020+Q02543+P84098+P46778+P35268+P62829+P62750+P83731+P61254+P61353+P46776+P46779+P47914+P62888+P62899+P62910+P49207+P42766+P18077+Q9Y3U8+P83881+P61927+P61513+P63173+P62891+P62945+P05388+P05386). As to the kind of experiment: Binding affinity to RPL19 in human NCI-H358 cells at 1 uM by mass spectrometry based pull down assay. Format: cell-based.

Test [11] addresses ADP-ribosylation factor-like protein 2 (Homo sapiens) (UniProt P36404). As to the kind of experiment: Binding affinity to ARL2 in human NCI-H358 cells at 1 uM by mass spectrometry based pull down assay. Format: cell-based.
For test [12], the target named is Acyl-coenzyme A thioesterase 13 (Homo sapiens) (UniProt Q9NPJ3). As to the kind of experiment: Binding affinity to ACOT13 in human NCI-H23 cells at 1 uM by mass spectrometry based pull down assay. Format: cell-based. The method, boiled down: as §1
Test [13] has as its target Ribosomal protein S6 kinase alpha-1 (Homo sapiens) (UniProt Q15418). As to the kind of experiment: Binding affinity to RPS6KA1 in human NCI-H23 cells at 1 uM by mass spectrometry based pull down assay. Format: cell-based.
Test [14] addresses Inosine-5'-monophosphate dehydrogenase 1 (Homo sapiens) (UniProt P20839). As to the kind of experiment: Binding affinity to IMPDH1 in human NCI-H23 cells at 1 uM by mass spectrometry based pull down assay. Format: cell-based.
Test [15] deals with T2, 80S Ribosome (Homo sapiens). As to the kind of experiment: Binding affinity to RPS5 in human NCI-H358 cells at 1 uM by mass spectrometry based pull down assay. Format: cell-based.
Test [16] has the same target. As to the kind of experiment: Binding affinity to RPL26 in human NCI-H23 cells at 1 uM by mass spectrometry based pull down assay. Format: cell-based.
The target of test [17] is Cytoplasmic dynein 1 intermediate chain 2 (Homo sapiens) (UniProt Q13409). As to the kind of experiment: Binding affinity to DYNC1I2 in human NCI-H23 cells at 1 uM by mass spectrometry based pull down assay. Format: cell-based.
For test [18], the target named is Aldehyde dehydrogenase family 16 member A1 (Homo sapiens) (UniProt Q8IZ83). As to the kind of experiment: Binding affinity to ALDH16A1 in human NCI-H23 cells at 1 uM by mass spectrometry based pull down assay. Format: cell-based. The method, boiled down: as §1
Test [19] addresses Protein transport protein Sec16A (Homo sapiens) (UniProt O15027). As to the kind of experiment: Binding affinity to SEC16A in human NCI-H358 cells at 1 uM by mass spectrometry based pull down assay. Format: cell-based.
The target of test [20] is Small ribosomal subunit protein mS23 (Homo sapiens) (UniProt Q9Y3D9). As to the kind of experiment: Binding affinity to MRPS23 in human NCI-H358 cells at 1 uM by mass spectrometry based pull down assay. Format: cell-based.
Test [21] concerns the target Thymidylate kinase (Homo sapiens) (UniProt P23919). As to the kind of experiment: Binding affinity to DTYMK in human NCI-H358 cells at 1 uM by mass spectrometry based pull down assay. Format: cell-based.

Sequence of ADP-ribosylation factor-like protein 2 (Homo sapiens) (P36404 whole entry): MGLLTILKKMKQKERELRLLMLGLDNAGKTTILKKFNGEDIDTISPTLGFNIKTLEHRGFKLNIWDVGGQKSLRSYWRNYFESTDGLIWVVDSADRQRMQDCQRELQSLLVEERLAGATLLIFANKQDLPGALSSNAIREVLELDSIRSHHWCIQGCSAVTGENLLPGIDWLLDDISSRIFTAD
Sequence of Ribosomal protein S6 kinase alpha-1 (Homo sapiens) (Q15418 whole entry): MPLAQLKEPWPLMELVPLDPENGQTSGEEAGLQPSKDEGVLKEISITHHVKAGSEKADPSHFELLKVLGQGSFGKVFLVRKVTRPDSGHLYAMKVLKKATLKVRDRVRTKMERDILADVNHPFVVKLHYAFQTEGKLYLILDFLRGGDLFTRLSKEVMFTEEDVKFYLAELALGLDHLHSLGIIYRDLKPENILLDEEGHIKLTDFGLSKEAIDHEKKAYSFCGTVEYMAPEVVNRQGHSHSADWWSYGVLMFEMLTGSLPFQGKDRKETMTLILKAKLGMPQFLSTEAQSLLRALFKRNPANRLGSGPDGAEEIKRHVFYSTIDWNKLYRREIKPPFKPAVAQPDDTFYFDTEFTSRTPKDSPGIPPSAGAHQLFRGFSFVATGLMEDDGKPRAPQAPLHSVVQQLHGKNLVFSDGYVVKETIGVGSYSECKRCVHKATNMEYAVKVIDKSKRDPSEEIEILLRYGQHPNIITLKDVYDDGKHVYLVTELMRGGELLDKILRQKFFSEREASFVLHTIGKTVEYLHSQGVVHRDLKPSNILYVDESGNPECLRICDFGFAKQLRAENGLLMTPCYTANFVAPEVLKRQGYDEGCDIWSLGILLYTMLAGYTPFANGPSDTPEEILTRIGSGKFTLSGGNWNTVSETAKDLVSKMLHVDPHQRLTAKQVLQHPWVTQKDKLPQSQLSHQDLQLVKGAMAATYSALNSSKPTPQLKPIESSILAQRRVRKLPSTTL
Sequence of Acylamino-acid-releasing enzyme (Homo sapiens) (P13798 whole entry): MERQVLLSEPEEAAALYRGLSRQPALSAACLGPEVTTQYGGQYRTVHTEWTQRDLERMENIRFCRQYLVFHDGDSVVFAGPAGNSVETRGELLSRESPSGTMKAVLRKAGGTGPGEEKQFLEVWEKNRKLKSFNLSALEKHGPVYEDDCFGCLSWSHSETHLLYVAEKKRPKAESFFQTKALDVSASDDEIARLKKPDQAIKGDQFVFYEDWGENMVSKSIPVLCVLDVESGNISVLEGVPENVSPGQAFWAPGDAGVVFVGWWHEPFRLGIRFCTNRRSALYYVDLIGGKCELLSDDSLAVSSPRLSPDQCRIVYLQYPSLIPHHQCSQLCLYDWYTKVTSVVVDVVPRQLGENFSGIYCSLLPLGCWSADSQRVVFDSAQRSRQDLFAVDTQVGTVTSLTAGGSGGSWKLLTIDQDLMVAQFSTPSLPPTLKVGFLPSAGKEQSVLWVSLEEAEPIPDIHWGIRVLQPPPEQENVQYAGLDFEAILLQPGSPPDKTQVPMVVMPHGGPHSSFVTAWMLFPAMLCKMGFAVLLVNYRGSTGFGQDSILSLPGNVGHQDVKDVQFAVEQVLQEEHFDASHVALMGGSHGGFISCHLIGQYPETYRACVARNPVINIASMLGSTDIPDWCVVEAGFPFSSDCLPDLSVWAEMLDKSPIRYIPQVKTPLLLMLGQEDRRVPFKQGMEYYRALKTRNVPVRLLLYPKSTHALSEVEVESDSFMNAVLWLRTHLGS
Sequence of Signal recognition particle subunit SRP54 (Homo sapiens) (P61011 whole entry): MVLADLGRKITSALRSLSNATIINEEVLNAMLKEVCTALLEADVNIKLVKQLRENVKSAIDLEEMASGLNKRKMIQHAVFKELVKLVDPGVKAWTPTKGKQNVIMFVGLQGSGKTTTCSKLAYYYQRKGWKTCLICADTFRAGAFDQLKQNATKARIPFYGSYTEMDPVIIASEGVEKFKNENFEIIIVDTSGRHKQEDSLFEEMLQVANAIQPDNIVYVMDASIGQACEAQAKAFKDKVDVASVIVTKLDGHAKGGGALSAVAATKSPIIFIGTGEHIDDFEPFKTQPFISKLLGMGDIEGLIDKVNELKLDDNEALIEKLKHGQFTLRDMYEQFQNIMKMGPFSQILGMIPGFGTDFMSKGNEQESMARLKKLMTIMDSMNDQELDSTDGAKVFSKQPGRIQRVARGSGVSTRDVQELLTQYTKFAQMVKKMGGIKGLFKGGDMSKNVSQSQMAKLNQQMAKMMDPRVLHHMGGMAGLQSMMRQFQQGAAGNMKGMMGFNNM
Sequence of Cytoplasmic dynein 1 intermediate chain 2 (Homo sapiens) (Q13409 whole entry): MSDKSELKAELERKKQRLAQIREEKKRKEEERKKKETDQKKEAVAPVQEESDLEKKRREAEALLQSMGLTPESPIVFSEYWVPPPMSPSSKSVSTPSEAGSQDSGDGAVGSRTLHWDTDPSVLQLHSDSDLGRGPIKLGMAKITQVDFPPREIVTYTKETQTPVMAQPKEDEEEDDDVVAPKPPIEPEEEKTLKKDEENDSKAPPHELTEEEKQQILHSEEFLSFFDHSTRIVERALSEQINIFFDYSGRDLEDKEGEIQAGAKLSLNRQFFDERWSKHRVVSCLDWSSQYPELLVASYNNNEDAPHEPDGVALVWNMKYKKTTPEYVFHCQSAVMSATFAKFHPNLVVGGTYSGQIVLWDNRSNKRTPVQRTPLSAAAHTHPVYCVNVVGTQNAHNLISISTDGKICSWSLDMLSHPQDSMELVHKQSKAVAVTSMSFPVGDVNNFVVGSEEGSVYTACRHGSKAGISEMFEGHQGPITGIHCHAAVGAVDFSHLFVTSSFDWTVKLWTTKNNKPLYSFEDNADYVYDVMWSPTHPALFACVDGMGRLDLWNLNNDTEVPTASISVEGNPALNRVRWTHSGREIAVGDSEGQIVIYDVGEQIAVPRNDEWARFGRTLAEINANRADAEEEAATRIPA
Sequence of Thymidylate kinase (Homo sapiens) (P23919 whole entry): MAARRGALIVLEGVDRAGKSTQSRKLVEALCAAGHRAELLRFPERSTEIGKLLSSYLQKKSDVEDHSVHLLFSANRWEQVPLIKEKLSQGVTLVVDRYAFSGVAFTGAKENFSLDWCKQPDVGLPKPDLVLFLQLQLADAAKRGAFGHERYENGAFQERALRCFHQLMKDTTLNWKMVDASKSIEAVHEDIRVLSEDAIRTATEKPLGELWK
Sequence of DnaJ homolog subfamily B member 6 (Homo sapiens) (O75190 whole entry): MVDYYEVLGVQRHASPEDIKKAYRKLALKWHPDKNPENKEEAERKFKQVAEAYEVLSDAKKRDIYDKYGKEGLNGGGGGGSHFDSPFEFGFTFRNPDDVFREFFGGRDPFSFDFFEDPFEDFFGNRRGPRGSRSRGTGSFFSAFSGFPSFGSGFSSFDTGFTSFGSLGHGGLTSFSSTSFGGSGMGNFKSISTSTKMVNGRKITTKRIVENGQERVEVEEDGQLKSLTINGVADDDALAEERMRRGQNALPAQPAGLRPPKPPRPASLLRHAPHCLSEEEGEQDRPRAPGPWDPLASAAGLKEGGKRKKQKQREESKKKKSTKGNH
Sequence of Activin receptor type-1 (Homo sapiens) (Q04771 whole entry, the tested form may be a part): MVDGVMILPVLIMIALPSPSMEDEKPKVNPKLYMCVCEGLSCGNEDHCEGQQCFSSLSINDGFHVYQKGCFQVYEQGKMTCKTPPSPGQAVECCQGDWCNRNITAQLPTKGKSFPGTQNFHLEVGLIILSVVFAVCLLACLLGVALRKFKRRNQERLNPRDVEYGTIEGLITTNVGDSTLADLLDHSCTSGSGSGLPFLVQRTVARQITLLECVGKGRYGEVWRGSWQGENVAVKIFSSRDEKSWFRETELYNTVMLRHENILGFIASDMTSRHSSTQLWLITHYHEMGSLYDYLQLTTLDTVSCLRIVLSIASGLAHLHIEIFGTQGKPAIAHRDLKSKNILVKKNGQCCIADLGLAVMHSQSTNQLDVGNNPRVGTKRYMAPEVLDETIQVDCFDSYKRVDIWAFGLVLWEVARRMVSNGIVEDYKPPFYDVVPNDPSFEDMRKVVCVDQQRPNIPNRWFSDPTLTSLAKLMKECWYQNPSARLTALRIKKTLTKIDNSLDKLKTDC
Sequence of Thioredoxin-like protein 1 (Homo sapiens) (O43396 whole entry): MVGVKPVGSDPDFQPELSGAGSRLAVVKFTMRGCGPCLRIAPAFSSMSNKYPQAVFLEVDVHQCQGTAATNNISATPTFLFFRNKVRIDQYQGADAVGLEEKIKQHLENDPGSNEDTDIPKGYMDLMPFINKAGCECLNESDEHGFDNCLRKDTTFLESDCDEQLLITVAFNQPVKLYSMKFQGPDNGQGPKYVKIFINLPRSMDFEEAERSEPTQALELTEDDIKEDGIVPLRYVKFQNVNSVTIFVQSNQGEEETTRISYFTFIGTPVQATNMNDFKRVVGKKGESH
Sequence of Acyl-coenzyme A thioesterase 13 (Homo sapiens) (Q9NPJ3 whole entry): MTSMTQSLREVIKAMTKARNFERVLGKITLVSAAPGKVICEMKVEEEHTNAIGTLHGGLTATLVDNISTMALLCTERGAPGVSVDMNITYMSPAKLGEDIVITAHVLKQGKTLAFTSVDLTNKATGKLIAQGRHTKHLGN
Sequence of Inosine-5'-monophosphate dehydrogenase 1 (Homo sapiens) (P20839 2-514 limits assumed): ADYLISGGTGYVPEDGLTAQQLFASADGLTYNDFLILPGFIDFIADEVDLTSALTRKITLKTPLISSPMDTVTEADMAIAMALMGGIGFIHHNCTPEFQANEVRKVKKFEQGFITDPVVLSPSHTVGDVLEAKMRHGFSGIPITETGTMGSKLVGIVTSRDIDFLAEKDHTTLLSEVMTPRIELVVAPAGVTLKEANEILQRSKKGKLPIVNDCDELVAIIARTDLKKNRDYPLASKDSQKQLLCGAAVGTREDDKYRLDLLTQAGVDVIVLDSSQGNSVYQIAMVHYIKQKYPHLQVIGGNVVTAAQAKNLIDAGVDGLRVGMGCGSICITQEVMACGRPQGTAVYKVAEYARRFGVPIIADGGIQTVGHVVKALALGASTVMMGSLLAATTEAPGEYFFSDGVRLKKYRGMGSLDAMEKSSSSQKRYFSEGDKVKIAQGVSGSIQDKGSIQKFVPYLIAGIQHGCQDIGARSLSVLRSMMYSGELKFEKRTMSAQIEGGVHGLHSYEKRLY

`COc1cc(O)c2c(c1)/C=C/C[C@H](O)[C@H](O)C(=O)/C=C\C[C@H](C)OC2=O`: the Activity in [1] was 1.9%; in test [2], 0.5%.
As for `C=CC(=O)Nc1ccccc1Nc1nc(Nc2ccc(N3CCN(CCOCCOCCOCCNC(=O)CCCC[C@@H]4SC[C@@H]5NC(=O)N[C@@H]54)CC3)cc2)ncc1Cl`, the outcome in test [3], in test [4], in test [5], in test [6], in test [7] and in test [8] was Active. The outcome in [9], in test [10], in test [11], in [12], in test [13] and in test [14] was Active. Moreover, the result in test [15], in [16], in [17], in test [18], in test [19] and in [20] was Active. Besides, the outcome in test [21] was Active.
